# Vif imaging = blocks HIV Vif function; inhibition, % at 7.49 µM; HEK293T cells, Vif self-association by quenched fluorescence, imaging, 24 h; hit rate 0.35% among 340,000; in the data active = inhibition above about 50%, passing the limit was not always enough
# N-glyco inh = N-linked glycosylation inhibition; D54 ERlucT glycosylation luciferase reporter, 24 h; percent of 100 nM tunicamycin response; reporter increase, % at 12.5 µM; hit rate 0.23% among 360,000;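 active = mean luciferase reporter signal, scaled so untreated is 0 and the glycosylation-blocking control 100, at or above a set limit in every replicate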;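 note: luciferase carries N-glycosylation sites so blocking glycosylation raises the light; 0% = median of neutral control wells and 100% = median of 100 nM tunicamycin wells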
# CDK5 p35 inh = CDK5/p35 (human) kinase inhibition | inhibition, % at 10 µM | hit rate 0.01% among 330,000 | Recombinant CDK5/p35, ADP-Glo luminescence, 60 min | AID 488839;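 active = highest replicate inhibition of at least 50% and at least 75% of replicates reaching 50%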;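 note: plate controls were DMSO neutral control for no effect and GW8510 at 10 µM for full effect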
# Target sequence (Q00535 whole entry, looked up): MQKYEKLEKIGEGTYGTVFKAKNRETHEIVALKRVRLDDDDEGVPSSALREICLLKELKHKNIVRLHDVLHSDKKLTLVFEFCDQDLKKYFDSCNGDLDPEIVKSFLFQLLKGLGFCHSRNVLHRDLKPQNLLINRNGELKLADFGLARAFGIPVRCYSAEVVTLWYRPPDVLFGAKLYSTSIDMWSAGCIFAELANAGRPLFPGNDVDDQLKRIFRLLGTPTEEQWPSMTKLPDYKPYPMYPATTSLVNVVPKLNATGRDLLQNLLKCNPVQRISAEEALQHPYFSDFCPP
# Target sequence (Q15078 whole entry, looked up): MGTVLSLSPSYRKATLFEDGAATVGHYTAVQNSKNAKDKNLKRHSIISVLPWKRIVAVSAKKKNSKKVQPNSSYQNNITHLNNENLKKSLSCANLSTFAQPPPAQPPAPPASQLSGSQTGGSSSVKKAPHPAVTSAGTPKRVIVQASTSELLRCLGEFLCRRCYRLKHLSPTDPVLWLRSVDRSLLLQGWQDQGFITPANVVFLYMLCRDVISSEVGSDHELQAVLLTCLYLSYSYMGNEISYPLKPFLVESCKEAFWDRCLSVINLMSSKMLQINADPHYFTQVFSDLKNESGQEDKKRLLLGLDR
# CAL PDZ FP-1 = inhibitors of human CAL PDZ peptide binding; Q9HD26; purified CAL PDZ, TMR-peptide fluorescence polarization, 1 h; inhibition, % at 20 µM; hit rate 0.02% among 330,000;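 active = highest replicate inhibition of at least 40%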;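 note: plate controls were DMSO neutral control wells for no effect and unlabeled competitor peptide control wells for full effect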
#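 material = purified tagged CAL PDZ domain construct (CerCALP) | buffer or medium = sodium phosphate/NaCl buffer pH 7.4 with TCEP, IgG, Thesit | reagent = TMR-labelled reporter peptide T*-PRC34 bound in PDZ groove | incubation = 1 h room-temperature incubation prior to read | measured by = fluorescence polarization (mP) | evaluation = percent inhibition from loss of millipolarization | control set = unlabelled peptide and DMSO controls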
# PvdQ acylase = P. aeruginosa PvdQ acylase inhibition | purified PvdQ acylase, fluorescence plate reader | hit rate 0.063% among 340,000 | AID 488965 | inhibition, % at 10 µM; in the data active = inhibition above about 30%, passing the limit was not always enough;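 note: 0% = vehicle neutral wells and 100% = reference inhibitor wells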
# CAL PDZ FP-2 = inhibitors of human CAL PDZ peptide binding | inhibition, % at 24.9 µM | Q9HD26 | purified CAL PDZ, TMR-peptide fluorescence polarization, 1 h | hit rate 0.92% among 300,000 | AID 602252;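 active = mean inhibition of at least 30% with at least half of replicates also reaching 30%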;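 note: 0% = DMSO neutral control and 100% = excess unlabeled competitor peptide PRC23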
# * hit, by the source's call; ? = inconclusive; . = not tested or not shown; + = active, no number. The list is not random: actives were taken first. Their share in the collection is about 1.4%.
SMILES,Vif imaging,N-glyco inh,CDK5 p35 inh,CAL PDZ FP-1,PvdQ acylase,CAL PDZ FP-2
O=C(OCC(=O)N1CCOCC1)c1ccc(O)cc1,-5.3,0.0,2.7,0.4,-14.6,126.5*
Cn1nc(C(=O)OCC(=O)Nc2ccccc2[N+](=O)[O-])c2ccccc2c1=O,5.1,3.2,-10.2,-3.3,-2.7,3.0
Cc1ccc(NC(=O)c2nc[nH]c2C(=O)Nc2ccccc2F)cc1,90.1*,4.7,.,.,.,.
Cn1c(=O)[nH]c(=O)c2c1nc(SCC(N)=O)n2Cc1cccc(Br)c1,?,26.6*,-0.1,-1.5,-10.4,-0.7
CN(C)S(=O)(=O)c1ccc(NC(=O)C2CC(=O)N(Cc3ccccc3)C2)cc1 (stereo unspecified),-2.0,0.2,-1.4,-2.5,-7.2,-1.9
COc1ccc(-c2cc(C(F)(F)F)n3nc(C(=O)NCc4ccco4)c(Cl)c3n2)cc1,157.0*,-0.1,0.5,0.2,-1.8,-5.5
CCCCNc1ccc(C(CC(N)=O)NC(=O)Cc2ccc(Br)cc2)cc1[N+](=O)[O-] (stereo unspecified),.,?,0.6,0.1,-16.9,1.1
COc1ccc(-n2nc(C(=O)NCC(=O)N(C)Cc3ccccc3)c3ccccc3c2=O)cc1,20.7,-0.2,1.6,-2.0,-15.1,38.1*
CC1(C)CC(=O)N(c2ccc(Cl)cc2Cl)C(=O)C1,-5.7,-1.6,-2.5,0.5,-10.4,61.0*
Cc1cccc2cc(CN(CC3CCCO3)C(=O)NC3CCCCC3)c(=O)[nH]c12 (stereo unspecified),68.5*,-0.8,2.2,-1.2,-3.5,-1.4
CSc1ccccc1OCc1cc(C(=O)N(C)Cc2nonc2C)no1,?,-1.3,-1.5,-0.4,-5.5,36.4*
Cc1nn(C)c(C(=O)Sc2cccc(Cl)c2)c1[N+](=O)[O-],7.3,10.5,2.4,-1.2,-18.7,94.6*
C[C@@H]1CN([C@H](C)CO)C(=O)c2c(c3ccccc3n2C)-c2ccccc2CO[C@@H]1CN(C)S(=O)(=O)c1cccs1,6.4,-0.7,.,.,.,.
CC(C(=O)Nc1ccc2c(c1)OCO2)n1cnc2c1c(=O)n(C)c(=O)n2C (stereo unspecified),-2.9,3.4,0.3,0.0,-4.4,3.2
O=c1c2cc(F)ccc2[nH]c(=S)n1Cc1ccc(F)cc1,.,-2.2,0.9,0.5,-12.0,.
O=C(NCC1COc2ccccc2O1)c1ccccc1 (stereo unspecified),-0.6,0.2,1.0,-1.1,-1.4,.
CSc1nsc(SCC(=O)NCc2ccc(C)cc2)n1,0.5,0.5,1.2,.,-19.0,71.1*
CC(C)(C)c1nnc2sc(SCC(=O)c3ccccc3)nn2c1=O,-1.4,4.6,-0.7,-0.7,-9.3,-3.9
COc1ccc(C(C(=O)NC(C)(C)C)N(C(=O)CCC(=O)Nc2cc(C)on2)c2c(C)cccc2C)cc1 (stereo unspecified),-9.6,-1.2,-0.4,-2.6,-5.8,-4.8
CNc1cncc(-c2ccc(OC)cc2)n1,-8.2,-1.6,.,.,.,.
CN[C@H]1C[C@H]2c3cc(N4CCN(C)CC4)ccc3CCN2C(=O)[C@H]1[C@H](C)O,.,1.6,.,.,.,.
COc1ccc(/C(N)=N/OC(=O)CN(C)S(=O)(=O)c2ccccc2)cc1,-1.4,-1.5,0.3,-1.1,-14.1,3.8
O=C(O)c1ccc(/C=N/Nc2ccc(C(F)(F)F)cn2)cc1,1.3,-5.5,56.9*,-0.6,-3.7,-6.4
COc1ccccc1/C=C/C(=O)/C=C/c1ccccc1O,-3.5,38.7*,0.7,0.1,-9.9,-1.9
CC(C)=C1C(=O)NN(c2cccc(Cl)c2)C1=O,-17.8,-0.4,.,-0.7,-5.3,74.1*
SMILES,Vif imaging,N-glyco inh,CDK5 p35 inh,CAL PDZ FP-1,PvdQ acylase,CAL PDZ FP-2
CCOC(=O)CN(C(=O)CSc1nnc(-c2cccc(OC)c2)o1)c1ccc(F)cc1,-15.0,1.9,-0.8,12.7,-18.0,32.4*
C/C(=N\NC(=O)c1ccoc1C)c1ccc(Br)s1,-2.8,3.0,1.0,-1.0,-14.1,-4.8
Cc1cc(NS(=O)(=O)c2ccc(NC(=O)COc3c(C)cc(Br)cc3C)cc2)no1,7.0,32.7*,2.0,-3.0,-10.5,-2.8
CC(C)C1Cc2c(sc3c2c(=O)n(-c2ccccc2)c2n[nH]c(=S)n32)CO1 (stereo unspecified),10.9,2.8,3.7,-0.6,-12.8,+
COc1ccc(-c2cc(C)no2)cc1S(=O)(=O)Nc1ccccc1,4.9,44.8*,-1.4,-2.6,-1.7,-1.6
COc1ccc(OC)c(/C=N/NC(=O)c2cc3c(OC)cccc3[nH]2)c1,-10.4,-6.0,-0.4,-1.0,-15.0,0.2
Cc1ccc2c(CN3CCCc4ccccc43)cc(=O)oc2c1C,12.9,-1.1,0.2,.,-7.0,49.0*
COc1ccc(-c2cnc(C(O)c3ccc(CN4CCCCC4)cc3)[nH]2)cc1 (stereo unspecified),6.7,-0.8,.,.,.,.
COc1cc(/C=N/Nc2ccc(C(F)(F)F)cn2)ccc1O,-5.0,2.1,17.0,0.8,-5.0,7.5
CC(NC(=O)COc1ccccc1)C(=O)N1CCN(c2ccc(F)cc2)CC1 (stereo unspecified),-9.4,2.3,-0.4,-0.1,-10.8,72.7*
COc1ccc(C)cc1N(CC(=O)NC1CCCC1)C(=O)Cn1nnc(-c2ccc(C)o2)n1,-7.8,-0.6,0.4,0.3,-18.6,103.2*
CC(=O)c1ccc(N2CCN(S(=O)(=O)c3ccc4c(c3)CCC(=O)N4)CC2)cc1,-3.1,0.4,.,.,.,.
CCNc1ccc(C(=O)NN=C2CCCC2)cc1[N+](=O)[O-],.,0.8,2.3,0.2,-1.1,31.5*
CCCn1c(N)c(N(CCOC)C(=O)COC(=O)COc2c(C)cc(C)cc2C)c(=O)[nH]c1=O,-0.4,0.9,.,.,.,.
COc1cc(CNC2CCCC2)c(Br)cc1OC1CCCC1,.,-3.8,0.3,-0.7,2.3,-6.1
NC(=O)CC(NC(=O)c1ccc(Br)cc1)c1ccc(N2CCCCCC2)c([N+](=O)[O-])c1 (stereo unspecified),9.1,32.8*,1.0,0.5,18.9,-2.0
Cc1cc(C(F)(F)F)n2nc(-c3cnn(C)c3C(F)(F)F)cc2n1,67.6*,3.0,0.2,-2.9,-6.3,0.4
CCCCN(CC)CCCNC(=O)c1cn(CC(C)C)c(=O)c2c1c1ccccc1n2C,6.4,-4.2,0.4,1.0,2.8,-0.7
CCCCSc1cc(C)nc(N)n1,7.3,0.5,1.0,-2.7,-14.3,38.6*
COc1cc(NC(=O)C2CCCN(S(=O)(=O)c3cccc4nsnc34)C2)cc(OC)c1 (stereo unspecified),-6.1,-0.1,-1.1,-0.8,-11.3,57.8*
CCCn1c(CN2CCN(C(=O)c3ccco3)CC2)nc2cc(S(=O)(=O)N(C)C)ccc21,6.7,-2.0,0.9,-2.3,-1.2,-6.6
